Where “and” joins values, the source holds several entries; their conditions need not be identical. Equal entries are not always repeated.
Tests used:
Mus musculus [1] = assay: Maximal Electroshock seizure (% of animals without seizures) at the dose of 1000 mg/kg on mice; format: functional
Procedure, shortened: (§1)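 Swiss mice of both sexes, 10 per dose, ip in 1% Tween 80. Maximal electroshock set to kill 50% of controls (60 mA, 0.4 s, 0.6 ms pulse width). Mice without seizures counted as protected; percent protected.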

Mus musculus [2] = assay: Motor coordination in rotarod test performed (total number of falls in 3 min) at the dose of 1000 mg/kg on mice; format: functional
Mus musculus [3] = assay: Exploratory activity in hole board at the dose of 1000 mg/kg lactam derivatives on mice; format: functional
Procedure, shortened: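 Swiss mice of both sexes, 22 ± 2 g, 10 per dose, ip in 1% Tween 80. Hole board (Boissier and Simon); holes explored in 5 min counted by infrared device; mean ± SD.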

Mus musculus [4] = assay: Traction test (times in seconds on the horizontal wire with forelegs) performed at the dose of 1000 mg/kg on mice; format: functional
Procedure, shortened: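 Swiss mice of both sexes, 10 per dose, ip in 1% Tween 80. Boissier and Simon traction test; time spent hanging by forelegs on a horizontal wire, in seconds; mean ± SD.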

Rattus norvegicus [5] = assay: Effect of tested at dose of 100 mg/kg in the water- maze test after 30 minutes (day 4); format: functional
Rattus norvegicus [6] = assay: Effect of tested at dose of 100 mg/kg in the water- maze test after 60 minutes (day 4); format: functional
Procedure, shortened: (§2)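 Male Sprague-Dawley rats, 250-300 g, 10 per group; day 1 selects rats unable to leave the water maze within 5 min. Drug dosed ip twice daily on days 2-4, equimolar to 100 mg/kg piracetam. On day 5, two doses 30 min apart, then transtemporal ECS (60 mA/0.2 s). Mazes run 15, 60, 240 min after shock. Errors (reversals plus wrong entrances) and exit time recorded; mean ± SD, t test.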

Rattus norvegicus [7] = assay: Effect of lactam derivatives tested at dose of 100 mg/kg in the water- maze test (day 2); format: functional; procedure, shortened: as §2
Rattus norvegicus [8] = assay: Effect of tested at dose of 100 mg/kg in the water- maze test (day 1); format: functional; procedure, shortened: as §2
Rattus norvegicus [9] = assay: Effect of tested at dose of 100 mg/kg in the water- maze test (day 3); format: functional; procedure, shortened: as §2
Rattus norvegicus [10] = assay: Effect of tested at dose of 100 mg/kg in the water- maze test after 15 minutes (day 4); format: functional; procedure, shortened: as §2
Rattus norvegicus [11] = assay: Effect of tested at dose of 100 mg/kg in the water- maze test (day 2); format: functional; procedure, shortened: as §2
Rattus norvegicus [12] = assay: Effect of tested at dose ofv 100 mg/kg in the water- maze test (day 2); format: functional; procedure, shortened: as §2
Rattus norvegicus [13] = assay: Effect of lactam derivative on retention in one-trial passive avoidance test in rats tested at equimolar doses to 100 mg/kg ip of piracetam; format: functional, organism-based; set-up: dose 100 mg/kg; conditions: at 100 mg/kg
Procedure, shortened: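 Male Sprague-Dawley rats, 250-300 g, 8 per group, dosed ip twice for 2 days, equimolar to 100 mg/kg piracetam. Trained to avoid dark compartment, 720 μA footshock for 15 s; retested 24 h later with grid off. Rats avoiding dark side 0.2-3 min counted as remembering; percent retention.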

Rattus norvegicus [14] = assay: Effect of lactam derivatives tested at dose of 100 mg/kg in the water- maze test (day 1); format: functional; procedure, shortened: as §2
Rattus norvegicus [15] = assay: Retention time was measured at equimolar doses to 100 mg/kg ip of piracetam; format: functional, organism-based; set-up: dose 100 mg/kg
Procedure, shortened: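 Male Sprague-Dawley rats, 8 per group, ip twice for 2 days, equimolar to 100 mg/kg piracetam. Footshock 720 μA, 15 s; retest 24 h later. For remembering rats, retention time T = T' − T0, light-compartment time at retest minus time at acquisition; mean ± SD, t test.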

Mus musculus [16] = assay: Spontaneous motor activity in open field at the dose of 1000 mg/kg on mice; format: functional
Procedure, shortened: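 Swiss mice, male and female, 22 ± 2 g, 10 per dose (5 each sex). Dosed ip in 1% Tween 80, doses up to 1000 mg/kg. Open field 15 min after injection; total movements in 5 min; mean ± SD, t test.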

Mus musculus [17] = assay: Maximal Electroshock seizure (% of animals without seizures) at the dose of 500 mg/kg on mice; format: functional
Procedure, shortened: (§3)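 Swiss mice (5 male, 5 female per dose, 22 ± 2 g) dosed ip in 1% Tween 80, with vehicle controls. Maximal electroshock set to kill 50% of controls: 60 mA, 0.4 s shock, 0.6 ms pulse width. Read-out: percent of animals without seizures.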

Mus musculus [18] = assay: Motor coordination in rotarod test performed (total number of falls in 3 min) at the dose of 1000 mg/kg on mice (statistical significance test); format: functional
Procedure, shortened: (§4)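 Rota-rod motor coordination in Swiss mice (10 per dose, sexes mixed, 22 ± 2 g), dosed ip in 1% Tween 80 against vehicle controls. Falls counted per animal, mean ± SD; t test vs vehicle. The table footer gives 3 min and the method gives a 100 s observation period.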

Mus musculus [19] = assay: Motor coordination in rotarod test performed (total number of falls in 3 min) at the dose of 500 mg/kg on mice; format: functional; procedure, shortened: as §4
Mus musculus [20] = assay: Exploratory activity in hole board at the dose of 1000 mg/kg on mice (statistical significance test); format: functional
Procedure, shortened: (§5)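 Swiss inbred mice (male and female, 22 ± 2 g), 10 per dose (5 of each sex), given ip in 1% Tween 80; controls got vehicle only. Boissier–Simon hole board with infrared detection: total holes explored per animal in 5 min, mean ± SD. t test vs vehicle.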

Mus musculus [21] = assay: Spontaneous motor activity in open field at the dose of 1000 mg/kg on mice (statistical significance test); format: functional
Procedure, shortened: (§6)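 Open-field activity in male and female Swiss mice (22 ± 2 g, 10 per dose), compound given ip in 1% Tween 80 with vehicle-only controls. Tested 15 min after injection: total movements per animal in 5 min, mean ± SD; t test vs vehicle.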

Mus musculus [22] = assay: Spontaneous motor activity in open field at the dose of 500 mg/kg on mice; format: functional; procedure, shortened: as §6
Mus musculus [23] = assay: Traction test (times in seconds on the horizontal wire with forelegs) performed at the dose of 1000 mg/kg on mice (statistical significance test); format: functional
Procedure, shortened: (§7)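 Boissier–Simon traction test in Swiss mice (5 male plus 5 female per dose, 22 ± 2 g), dosed ip in 1% Tween 80, with vehicle controls. Read-out: time in seconds each mouse stays hanging by its forelegs on a horizontal wire, mean ± SD; t test vs vehicle.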

Mus musculus [24] = assay: Traction test (times in seconds on the horizontal wire with forelegs) performed at the dose of 500 mg/kg on mice (statistical significance test); format: functional; procedure, shortened: as §7
Mus musculus [25] = assay: Maximal Electroshock seizure (% of animals without seizures) at the dose of 1000 mg/kg lactam derivatives on mice; format: functional; procedure, shortened: as §1
Mus musculus [26] = assay: Maximal Electroshock seizure (% of animals without seizures) at the dose of 500 mg/kg lactam derivatives on mice; format: functional; procedure, shortened: as §3
Mus musculus [27] = assay: Motor coordination in rotarod test performed (total number of falls in 3 min) at the dose of 1000 mg/kg lactam derivatives on mice; format: functional; procedure, shortened: as §4
Mus musculus [28] = assay: Motor coordination in rotarod test performed (total number of falls in 3 min) at the dose of 500 mg/kg lactam derivatives on mice; format: functional; procedure, shortened: as §4
Mus musculus [29] = assay: Exploratory activity in hole board at the dose of 500 mg/kg lactum derivatives on mice; format: functional; procedure, shortened: as §5
Mus musculus [30] = assay: Traction test (times in seconds on the horizontal wire with forelegs) performed at the dose of 1000 mg/kg lactam derivatives on mice; format: functional; procedure, shortened: as §7
Mus musculus [31] = assay: Traction test (times in seconds on the horizontal wire with forelegs) performed at the dose of 500 mg/kg lactam derivatives on mice; format: functional; procedure, shortened: as §7

Compound: NC(=O)CN1CCCC1=O [PIRACETAM]
- Activity (Mus musculus [1]): 0%
- Activity (Mus musculus [2]): 1.7
- Activity (Mus musculus [3]): 19.6
- Activity (Mus musculus [4]): 79.9
- No. of errors (Rattus norvegicus [5]): 2.1
- Speed of performance (Rattus norvegicus [5]): 235.7
- No. of errors (Rattus norvegicus [6]): 3.6
- Speed of performance (Rattus norvegicus [6]): 197.6
- No. of errors (Rattus norvegicus [7]): 7.2 and 8.1
- No. of errors (Rattus norvegicus [8]): 7.6 and 9.1
- No. of errors (Rattus norvegicus [9]): 3.5 and 5
- Speed of performance (Rattus norvegicus [9]): 249 and 250.1
- No. of errors (Rattus norvegicus [10]): 3.2
- Speed of performance (Rattus norvegicus [10]): 251
- Speed of performance (Rattus norvegicus [11]): 291.5
- Speed of performance (Rattus norvegicus [12]): 282.7
- Retention (Rattus norvegicus [13]): 100%
- Speed of performance (Rattus norvegicus [14]): 272.2 and 265
- Retention time (Rattus norvegicus [15]): 43.2 s
- Activity (Mus musculus [16]): 3764.3

Compound: CCOC(=O)C1CNC(=O)CC1C(=O)OCC (stereo in doubt; 5) [listing 1 of 2 here]
- Activity (Mus musculus [1]): 40%
- Activity (Mus musculus [17]): 0%
- Activity (Mus musculus [18]): 16.4
- Activity (Mus musculus [19]): 0.8
- Activity (Mus musculus [20]): 8.9%
- Activity (Mus musculus [21]): 782
- Activity (Mus musculus [22]): 3025.2
- Activity (Mus musculus [23]): <7
- Activity (Mus musculus [24]): 65.1

Compound: CCOC(=O)C1CNC(=O)CC1C(=O)OCC (stereo in doubt; 5) [listing 2 of 2 here]
- Retention (Rattus norvegicus [13]): 100%
- Retention time (Rattus norvegicus [15]): 47.2 s

Compound: CCOC(=O)C1CNC(=O)CC1C(=O)OCC (stereo in doubt; 4) [listing 1 of 2 here]
- Retention (Rattus norvegicus [13]): 100%
- Retention time (Rattus norvegicus [15]): 44.2 s

Compound: CCOC(=O)C1CNC(=O)CC1C(=O)OCC (stereo in doubt; 4) [listing 2 of 2 here]
- Activity (Mus musculus [25]): 0%
- Activity (Mus musculus [26]): 0%
- Activity (Mus musculus [27]): 3.3
- Activity (Mus musculus [28]): 1
- Activity (Mus musculus [3]): 20
- Activity (Mus musculus [29]): 20.4
- Activity (Mus musculus [22]): 3410.5
- Activity (Mus musculus [30]): 112.8
- Activity (Mus musculus [31]): 75.8
- Activity (Mus musculus [16]): 2522

Source: ChEMBL document CHEMBL1124006, “Synthesis and cognition activating properties of some mono- and bicyclic lactam derivatives” (1988)
